Reference: ChEMBL document CHEMBL1123468, “Synthesis and antiviral activity of (E)-5-(2-bromovinyl)uracil and (E)-5-(2-bromovinyl)uridine” (1986)
Values after ≈ are worked out from the molar mass of the structure shown.

Tests used:
E6SM [1] = assay: The compound was tested for its antiviral activity against HSV-1 (KOS) virus in E6SM cell line; assay type: functional; conditions: Homo sapiens
In short: (§1)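 Virus-induced cytopathogenicity in cell culture, scored microscopically. The value is the minimum concentration that cuts viral cytopathogenicity by 50%. Normal cell morphology was also checked microscopically at up to 400 μg/mL.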

E6SM [2] = assay: The concentration required to reduce the cytopathogenicity of HSV-1 (KOS) in E6SM cell culture by 50% in presence of 100 ug/mL dThd; assay type: functional; conditions: Homo sapiens
In short: (§2)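 E6SM cells infected with HSV-1 (KOS), with dThd added to the culture medium at the stated concentration. The value is the minimum concentration that reduces viral cytopathogenicity by 50%.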

E6SM [3] = assay: The concentration required to reduce the cytopathogenicity of HSV-1 (KOS) in E6SM cell culture by 50% in presence of 100 ug/mL of Urd; assay type: functional; conditions: Homo sapiens
In short: (§3)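 E6SM cells infected with HSV-1 (KOS), with Urd or dUrd added alone or together with 6-aminothymine (50 μg/mL). The value is the minimum concentration that reduces viral cytopathogenicity by 50%.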

E6SM [4] = assay: The concentration required to reduce the cytopathogenicity of HSV-1 (KOS) in E6SM cell culture by 50% in presence of 100 ug/mL of Urd and 50 ug/mL of 6-aminothymine; assay type: functional; conditions: Homo sapiens; in short: as §3
E6SM [5] = assay: The concentration required to reduce the cytopathogenicity of HSV-1 (KOS) in E6SM cell culture by 50% in presence of 100 ug/mL of dUrd and 50 ug/mL of 6-aminothymine; assay type: functional; conditions: Homo sapiens; in short: as §3
E6SM [6] = assay: The compound was tested for its antiviral activity against HSV-1 (F) virus in E6SM cell culture; assay type: functional; conditions: Homo sapiens; in short: as §1
E6SM [7] = assay: The concentration required to reduce the cytopathogenicity of HSV-1 (KOS) in E6SM cell culture by 50% in presence of 50 ug/mL of 6-aminothymine; assay type: functional; conditions: Homo sapiens
In short: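 E6SM cultures were infected with HSV-1 strain KOS. 6-Aminothymine or benzylacyclouridine was present in the medium together with the test compound. The value is the minimum concentration giving 50% reduction of viral cytopathogenicity, scored by the earlier-described cytopathogenicity inhibition procedure.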

E6SM [8] = assay: The compound was tested for its antiviral activity against HSV-1 (KOS) virus in E6SM cell culture; assay type: functional; conditions: Homo sapiens; in short: as §1
E6SM [9] = assay: The compound was tested for its antiviral activity against HSV-1 (McIntyre) virus in E6SM cell culture; assay type: functional; conditions: Homo sapiens; in short: as §1
E6SM [10] = assay: The compound was tested for its antiviral activity against HSV-2 (196) virus in E6SM cell culture; assay type: functional; conditions: Homo sapiens; in short: as §1
E6SM [11] = assay: The compound was tested for its antiviral activity against HSV-2 (Lyons) virus in E6SM cell culture; assay type: functional; conditions: Homo sapiens; in short: as §1
E6SM [12] = assay: The compound was tested for its antiviral activity against TK-HSV-1 (B2006) virus in E6SM cell culture; assay type: functional; conditions: Homo sapiens; in short: as §1
E6SM [13] = assay: The compound was tested for its antiviral activity against vaccinia virus in E6SM cell culture; assay type: functional; conditions: Homo sapiens; in short: as §1
E6SM [14] = assay: The compound was tested for its antiviral activity against vesicular stomatitis virus in E6SM cell culture; assay type: functional; conditions: Homo sapiens; in short: as §1
E6SM [15] = assay: The concentration required to reduce the cytopathogenicity of HSV-1 (KOS) in E6SM cell culture by 50% in absence of Urd; assay type: functional; conditions: Homo sapiens; in short: as §3
E6SM [16] = assay: The concentration required to reduce the cytopathogenicity of HSV-1 (KOS) in E6SM cell culture by 50% in absence of dUrd; assay type: functional; conditions: Homo sapiens; in short: as §3
E6SM [17] = assay: The concentration required to reduce the cytopathogenicity of HSV-1 (KOS) in E6SM cell culture by 50% in presence of 1 ug/mL dThd; assay type: functional; conditions: Homo sapiens; in short: as §2
E6SM [18] = assay: The concentration required to reduce the cytopathogenicity of HSV-1 (KOS) in E6SM cell culture by 50% in presence of 1 ug/mL of Urd and 50 ug/mL of 6-aminothymine; assay type: functional; conditions: Homo sapiens; in short: as §3
E6SM [19] = assay: The concentration required to reduce the cytopathogenicity of HSV-1 (KOS) in E6SM cell culture by 50% in presence of 1 ug/mL of dUrd; assay type: functional; conditions: Homo sapiens; in short: as §3
E6SM [20] = assay: The concentration required to reduce the cytopathogenicity of HSV-1 (KOS) in E6SM cell culture by 50% in presence of 1 ug/mL of dUrd and 50 ug/mL of 6-aminothymine; assay type: functional; conditions: Homo sapiens; in short: as §3
E6SM [21] = assay: The concentration required to reduce the cytopathogenicity of HSV-1 (KOS) in E6SM cell culture by 50% in presence of 10 ug/mL of Urd; assay type: functional; conditions: Homo sapiens; in short: as §3
E6SM [22] = assay: The concentration required to reduce the cytopathogenicity of HSV-1 (KOS) in E6SM cell culture by 50% in presence of 10 ug/mL of Urd and 50 ug/mL of 6-aminothymine,; assay type: functional; conditions: Homo sapiens; in short: as §3
E6SM [23] = assay: The concentration required to reduce the cytopathogenicity of HSV-1 (KOS) in E6SM cell culture by 50% in presence of 30 ug/mL dThd; assay type: functional; conditions: Homo sapiens
In short: (§4)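 Thymidine (dThd) was added to the E6SM culture medium alongside the test compound, and cells were infected with HSV-1 strain KOS. The endpoint is the minimum inhibitory concentration that reduces viral cytopathogenicity by 50%. The cytopathogenicity inhibition procedure follows the earlier-described method.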

E6SM [24] = assay: The concentration required to reduce the cytopathogenicity of HSV-1 (KOS) in E6SM cell culture by 50% in presence of 300 ug/mL dThd; assay type: functional; conditions: Homo sapiens; in short: as §4
E1 SM = assay: The compound was tested for its antiviral activity against HSV-1 (KOS) virus in E1SM cell line; assay type: functional, Homo sapiens; in short: as §1
HEp-2 = assay: The compound was tested for its antiviral activity against HSV-1 (KOS) virus in HEp-2M cell line; assay type: functional; conditions: Homo sapiens; in short: as §1
HSF (VGS) = assay: The compound was tested for its antiviral activity against HSV-1 (KOS) virus in HSF (VGS) cell line; assay type: functional; conditions: Homo sapiens; in short: as §1
Mo = assay: The compound was tested for its antiviral activity against HSV-1 (KOS) virus in MO cell line; assay type: functional; conditions: Homo sapiens; in short: as §1
PRK = assay: The compound was tested for its antiviral activity against HSV-1 (KOS) virus in PRK cell line; assay type: functional; conditions: Oryctolagus cuniculus
In short: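 Primary rabbit kidney cells infected with HSV-1 (KOS). The value is the minimum concentration that cuts viral cytopathogenicity by 50%. Cytotoxicity was judged as microscopically detectable alteration of cell morphology at up to 400 μg/mL.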

HeLa = assay: The compound was tested for its antiviral activity against HSV-1 (KOS) virus in HeLa cell line; assay type: functional; conditions: Homo sapiens; in short: as §1
E6SM [25] = assay: The compound was tested for its antiviral activity against HSV-2 (G) virus in E6SM cell culture; assay type: functional; conditions: Homo sapiens; in short: as §1
E6SM [26] = assay: The concentration required to reduce the cytopathogenicity of HSV-1 (KOS) in E6SM cell culture by 50% in presence of 10 ug/mL of dUrd and 50 ug/mL of 6-aminothymine; assay type: functional; conditions: Homo sapiens; in short: as §3
E6SM [27] = assay: The concentration required to reduce the cytopathogenicity of HSV-1 (KOS) in E6SM cell culture by 50% in presence of 1 ug/mL of Urd; assay type: functional; conditions: Homo sapiens; in short: as §3
BALB/3T3 = assay: The compound was tested for its antiviral activity against HSV-1 (KOS) virus in BALB/3T3 cell line; conditions: Mus musculus

| Structure (SMILES) | MIC50 (E6SM [1]) [µg/mL] | MIC50 (E6SM [2]) [µg/mL] | MIC50 (E6SM [3]) [µg/mL] | MIC50 (E6SM [4]) [µg/mL] | MIC50 (E6SM [5]) [µg/mL] | MIC50 (E6SM [6]) [µg/mL] | MIC50 (E6SM [7]) [µg/mL] | MIC50 (E6SM [8]) [µg/mL] | MIC50 (E6SM [9]) [µg/mL] | MIC50 (E6SM [10]) [µg/mL] | MIC50 (E6SM [11]) [µg/mL] | MIC50 (E6SM [12]) [µg/mL] | MIC50 (E6SM [13]) [µg/mL] | MIC50 (E6SM [14]) [µg/mL] | MIC50 (E6SM [15]) [µg/mL] | MIC50 (E6SM [16]) [µg/mL] | MIC50 (E6SM [17]) [µg/mL] | MIC50 (E6SM [18]) [µg/mL] | MIC50 (E6SM [19]) [µg/mL] | MIC50 (E6SM [20]) [µg/mL] | other results |
| --- | --- | --- | --- | --- | --- | --- | --- | --- | --- | --- | --- | --- | --- | --- | --- | --- | --- | --- | --- | --- | --- |
| O=c1[nH]c(=O)n([C@H]2C[C@H](O)[C@@H](CO)O2)cc1/C=C/Br [BRIVUDINE] | 0.02 (≈ 0.06 µM) | 300 | 0.02 | 0.02 | 0.2 | 0.02 (≈ 0.06 µM) | 0.01 | 0.02 (≈ 0.06 µM) | 0.02 (≈ 0.06 µM) | 10 (≈ 30 µM) | 4 (≈ 12 µM) | 40 (≈ 120 µM) | 7 (≈ 21 µM) | > 400 | 0.02 (≈ 0.06 µM) | 0.02 (≈ 0.06 µM) | 0.02 | 0.02 | 0.01 | 0.01 | MIC50 (E6SM [21]): 0.04 µg/mL; MIC50 (E6SM [22]): 0.04 µg/mL; MIC50 (E6SM [23]): 70 µg/mL; MIC50 (E6SM [24]): > 400 µg/mL; MIC50 (E1 SM): 0.02 µg/mL (≈ 0.06 µM); MIC50 (HEp-2): 0.2 µg/mL (≈ 0.6 µM); MIC50 (HSF (VGS)): 0.04 µg/mL (≈ 0.12 µM); MIC50 (Mo): 0.007 µg/mL (≈ 0.021 µM); MIC50 (PRK): 0.007 µg/mL (≈ 0.021 µM); MIC50 (HeLa): 0.04 µg/mL (≈ 0.12 µM); MIC50 (E6SM [25]): 2 µg/mL (≈ 6 µM); MIC50 (E6SM [26]): 0.02 µg/mL; MIC50 (E6SM [27]): 0.04 µg/mL; MIC50 (BALB/3T3): 0.1 µg/mL (≈ 0.3 µM) |
| Oc1ncc(/C=C/Br)c(O)n1 | 7 (≈ 32.3 µM) | > 400 | 4 | > 400 | 7 | 4 (≈ 18.4 µM) | > 400 | 7 (≈ 32.3 µM) | 4 (≈ 18.4 µM) | > 400 | > 400 | > 200 | > 400 | > 400 | 4 (≈ 18.4 µM) | 7 (≈ 32.3 µM) | 7 | > 400 | 10 | > 400 | MIC50 (E6SM [21]): 7 µg/mL; MIC50 (E6SM [22]): > 400 µg/mL; MIC50 (E6SM [23]): > 400 µg/mL; MIC50 (E6SM [24]): > 400 µg/mL; MIC50 (E1 SM): 7 µg/mL (≈ 32.3 µM); MIC50 (HEp-2): > 200 µg/mL; MIC50 (HSF (VGS)): 7 µg/mL (≈ 32.3 µM); MIC50 (Mo): > 400 µg/mL; MIC50 (PRK): > 400 µg/mL; MIC50 (HeLa): 2 µg/mL (≈ 9.22 µM); MIC50 (E6SM [25]): > 400 µg/mL; MIC50 (E6SM [26]): 10 µg/mL; MIC50 (E6SM [27]): 2 µg/mL; MIC50 (BALB/3T3): > 400 µg/mL |
